Measured values taken from ChEMBL document CHEMBL1136956, “Identification of 2-aminobenzimidazoles as potent melanin-concentrating hormone 1-receptor (MCH1R) antagonists” (Bioorg Med Chem Lett, 2009).

How the values were obtained:
[1] = biological target: T1, Melanin-concentrating hormone receptor 1 (Homo sapiens, UniProt Q99705); assay: Displacement of [125I]MCH from human MCH1 receptor expressed in CHO-K1 cells by scintillation counting; type: cell-based
How it was run: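 Membranes of CHO-K1 cells stably expressing human MCH1R incubated with [125I]-MCH and compound in 50 mM Tris, 10 mM MgCl2, 2 mM EDTA, bacitracin, 0.2% BSA, pH 7.4, 2 h at room temperature. Bound label collected by filtration onto GF/C filters and counted by scintillation. Non-specific binding defined with 1 µM unlabeled MCH. IC50 reported as mean of at least two experiments.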

[2] = biological target: T1, Melanin-concentrating hormone receptor 1; assay: Antagonist activity at human MCH1 receptor expressed in CHO-K1 cells assessed as inhibition of MCH-induced intracellular calcium mobilization by FLIPR assay; type: functional, cell-based
How it was run: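 CHO-K1 cells stably expressing human MCH1R, seeded at 3.0 × 10^4 per well and grown 24 h in DMEM/10% FBS with G418. Cells loaded with Fluo-4 AM plus 2.5 mM probenecid for 1 h at 37 °C, then washed into HBSS/20 mM Hepes/0.5% BSA/2.5 mM probenecid, pH 7.4. Compound added 5 min before MCH; Ca2+ mobilization read on FLIPR. IC50 is mean of ≥2 experiments.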

[3] = Intrinsic clearance in rat hepatocytes; type: ADME, cell-based, Liver, Hepatocyte
Rattus norvegicus [4] = assay: Antiobese activity in high fat fed Sprague-Dawley rat assessed as suppression of […] food intake at 30 mg/kg, po; type: functional
How it was run: (§1)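 Male SD rats with a 26-gauge guide cannula in the third ventricle, used after ≥1 week recovery. Rats fed high-fat diet ~3 h, then given compound (10 or 30 mg/kg) or vehicle orally. 1 h later MCH (5 µg/head in artificial CSF) was injected ICV, 1 h before dark onset. Food intake measured over 2 h; 15–20 rats per group, versus vehicle/MCH group.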

[5] = Volume of distribution in rat at 1 mg/kg, iv and 3 mg/kg, po; type: ADME, organism-based; conditions: in vivo
How it was run: (§2)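 Rats dosed at 1 mg/kg IV and 3 mg/kg PO. Clearance, volume of distribution, half-life and oral bioavailability derived from these dosings; mean values, n = 3.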

[6] = Ratio of drug level from brain to plasma in rat at 30 mg/kg, po after 2 hrs; type: ADME, organism-based; parameters: dose 30 mg/kg, route oral; conditions: brain and plasma, read-out: BPR
How it was run: (§3)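 Rats given 30 mg/kg PO; plasma and brain levels determined 2 h post-dose, with brain/plasma ratio taken from these. Mean values, n = 3.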

Rattus norvegicus [7] = assay: Antiobese activity in high fat fed Sprague-Dawley rat assessed as suppression of […] food intake at 10 mg/kg, po; type: functional; how it was run: as §1
[8] = Half life in rat at 1 mg/kg, iv and 3 mg/kg, po; type: ADME, organism-based; conditions: in vivo; how it was run: as §2
Brain = assay: Drug level in rat brain at 30 mg/kg, po after 2 hrs; type: ADME, organism-based; parameters: dose 30 mg/kg, route oral; conditions: in vivo; how it was run: as §3
[9] = Plasma concentration in rat at 30 mg/kg, po after 2 hrs; type: ADME, organism-based; parameters: dose 30 mg/kg, route oral; how it was run: as §3
[10] = Oral bioavailability in rat at 3 mg/kg; type: ADME, organism-based; conditions: in vivo; how it was run: as §2
[11] = Clearance in rat at 1 mg/kg, iv and 3 mg/kg, po; type: ADME, organism-based; conditions: in vivo; how it was run: as §2

T1 sequence (Q99705 whole entry): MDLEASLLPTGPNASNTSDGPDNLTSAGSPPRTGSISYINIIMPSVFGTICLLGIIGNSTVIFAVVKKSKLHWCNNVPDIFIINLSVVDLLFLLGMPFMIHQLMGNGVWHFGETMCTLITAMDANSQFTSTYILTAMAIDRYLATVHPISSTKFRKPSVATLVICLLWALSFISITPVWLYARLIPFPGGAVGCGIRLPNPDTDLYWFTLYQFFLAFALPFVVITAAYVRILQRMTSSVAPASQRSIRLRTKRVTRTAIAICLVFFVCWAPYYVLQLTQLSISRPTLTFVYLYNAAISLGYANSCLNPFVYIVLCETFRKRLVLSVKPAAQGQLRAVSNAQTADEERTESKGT

| IC50 [1] | Structure (SMILES) | also measured |
| --- | --- | --- |
| 27 nM | CN(c1nc2ccc(NC(=O)CCc3ccc(C(F)(F)F)cc3)cc2[nH]1)C1CCOC1 (centres undefined) | – |
| 24 nM | CN(c1nc2ccc(NC(=O)CCc3ccc(C(F)(F)F)cc3)cc2[nH]1)C1CC1 | – |
| 4 nM | CN(c1nc2ccc(NC(=O)CCc3ccc(C(F)(F)F)cc3)cc2[nH]1)C1CCCC1 | IC50 [2]: 22 nM |
| 30 nM | CC(=O)N1CCC(N(C)c2nc3ccc(NC(=O)CCc4ccc(C(F)(F)F)cc4)cc3[nH]2)C1 (centres undefined) | – |
| 375 nM | CC(C)N(C)c1ccc2nc(NC(=O)CCc3ccc(C(F)(F)F)cc3)ccc2n1 | – |
| 428 nM | O=C(CCc1ccc(C(F)(F)F)cc1)Nc1ccc2nc(N3CCOCC3)[nH]c2c1 | – |
| 41 nM | CC(C)N(C)c1nc2ccc(NC(=O)CCc3ccc(C(F)(F)F)cn3)cc2[nH]1 | – |
| 15 nM | CC(C)N(C)c1nc2ccc(NC(=O)c3ncc(-c4ccc(F)cc4)cn3)cc2[nH]1 | CLint scaled [3]: 9 mL/min/kg |
| 5.5 nM | CC(C)N(C)c1nc2ccc(NC(=O)c3ccc(-c4ccc(F)cc4)nc3)cc2[nH]1 | CLint scaled [3]: 8 mL/min/kg |
| 900 nM | CC(C)N(C)c1nc2ccc(NC(=O)c3cncc(-c4ccc(F)cc4)c3)cc2[nH]1 | – |
| 5.9 nM | CC(C)N(C)c1nc2ccc(NC(=O)CCc3ccc(C(F)(F)F)cc3)cc2[nH]1 | IC50 [2]: 21 nM; CLint scaled [3]: 32 mL/min/kg |
| 19 nM | CCN(C)c1nc2ccc(NC(=O)CCc3ccc(C(F)(F)F)cc3)cc2[nH]1 | – |
| 3.1 nM | CC(C)N(C)c1nc2ccc(NC(=O)c3ccc(-c4ccc(C(F)(F)F)cn4)cc3)cc2[nH]1 | CLint scaled [3]: 16 mL/min/kg |
| 8.8 nM | CC(C)N(C)c1nc2ccc(NC(=O)c3ccc(-c4ccccc4)nc3)cc2[nH]1 | CLint scaled [3]: 12 mL/min/kg |
| 6.7 nM | CN(c1nc2ccc(NC(=O)CCc3ccc(C(F)(F)F)cc3)cc2[nH]1)C1CCCCC1 | IC50 [2]: 27 nM |
| 365 nM | CC(C)N(C)c1ccc2cc(NC(=O)CCc3ccc(C(F)(F)F)cc3)cnc2n1 | – |
| 135 nM | CCN(c1nc2ccc(NC(=O)CCc3ccc(C(F)(F)F)cc3)cc2[nH]1)C1CCCCC1 | – |
| > 750 nM | CC(C)N(C)c1nc2ccc(NC(=O)CCc3ccc(C(F)(F)F)cc3)cc2s1 | – |
| 2.7 nM | CC(C)N(C)c1nc2ccc(NC(=O)c3cnc(-c4ccc(F)cc4)cn3)cc2[nH]1 | Activity (Rattus norvegicus [4]): 72%; Vd [5]: 1.2 L/kg; Kp at 2 h [6]: 0.36; Activity (Rattus norvegicus [7]): 32%; half-life [8]: 2.3 h; CLint scaled [3]: 10 mL/min/kg; Drug uptake (Brain): 1.4 nmol/g; concentration at 2 h [9]: 3.9 µM; bioavailability [10]: 35%; clearance [11]: 11 mL/min/kg |
| 12 nM | CN(C)c1nc2ccc(NC(=O)CCc3ccc(C(F)(F)F)cc3)cc2[nH]1 | – |

| Structure (SMILES) | IC50 [1] | also measured |
| --- | --- | --- |
| CN1CCC(N(C)c2nc3ccc(NC(=O)CCc4ccc(C(F)(F)F)cc4)cc3[nH]2)CC1 | 23 nM | – |
